Calls of active or inactive are those of the source. The calls are words filed in the database; no cut-off is given here.
Legend:
[1] = system: L02; test: Cytotoxicity against human HL7702 cells assessed as reduction in cell viability after 72 hrs by MTT assay; assay type: cell-based; settings: L02, 72 h
Summary of the method: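 Cells in RPMI 1640 with 10% heat-inactivated FBS and penicillin/streptomycin at 37 °C, 5% CO2. Seeded at 4000 per well, adhered overnight, then exposed to graded compound concentrations in triplicate wells for 72 h. MTT (5 mg/mL stock) added for 4 h, dissolved in DMSO, A490 read. IC50 is the concentration reducing viability by 50% versus untreated control.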

[2] = biological target: Mitogen-activated protein kinase 8/9 (Homo sapiens) (UniProt P45983+P45984); test: Induction of JNK 1/2 phosphorylatyion in human A549 cells at 10 uM pretreated with 5 mM NAC for 1 hr followed by compound addition and measured after 6 hrs by Western blot analysis; assay type: cell-based
Chain of Mitogen-activated protein kinase 8/9 (Homo sapiens) (P45983 whole entry, looked up): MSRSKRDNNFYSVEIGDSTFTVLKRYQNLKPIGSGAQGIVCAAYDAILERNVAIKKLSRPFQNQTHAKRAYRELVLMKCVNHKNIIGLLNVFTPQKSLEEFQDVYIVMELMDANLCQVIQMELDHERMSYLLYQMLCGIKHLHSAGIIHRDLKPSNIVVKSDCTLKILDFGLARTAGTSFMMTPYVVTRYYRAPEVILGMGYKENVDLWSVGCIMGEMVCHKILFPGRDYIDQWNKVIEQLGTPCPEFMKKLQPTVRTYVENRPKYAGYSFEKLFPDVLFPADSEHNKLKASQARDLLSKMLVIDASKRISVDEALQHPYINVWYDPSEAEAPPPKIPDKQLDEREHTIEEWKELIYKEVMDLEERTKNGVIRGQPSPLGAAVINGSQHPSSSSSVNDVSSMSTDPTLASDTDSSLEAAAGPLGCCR
Chain of Mitogen-activated protein kinase 8/9 (Homo sapiens) (P45984 whole entry, looked up): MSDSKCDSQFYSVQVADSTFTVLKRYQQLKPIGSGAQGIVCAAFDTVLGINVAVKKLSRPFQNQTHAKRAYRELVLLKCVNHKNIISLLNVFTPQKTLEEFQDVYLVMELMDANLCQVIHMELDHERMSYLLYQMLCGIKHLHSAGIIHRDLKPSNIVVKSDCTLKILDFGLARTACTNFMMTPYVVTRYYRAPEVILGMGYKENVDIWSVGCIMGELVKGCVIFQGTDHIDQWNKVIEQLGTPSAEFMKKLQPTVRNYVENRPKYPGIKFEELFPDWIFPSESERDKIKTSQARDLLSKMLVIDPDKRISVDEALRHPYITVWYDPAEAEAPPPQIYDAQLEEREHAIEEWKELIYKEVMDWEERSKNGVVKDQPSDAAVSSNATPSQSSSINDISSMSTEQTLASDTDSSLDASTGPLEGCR
Summary of the method: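 A549 exposed at 10 µM for varying times, or at various concentrations for 6 h. Inhibition arms pretreated 1 h with SP600125 (10 µM) or NAC (5 mM) before 10 µM for 6 h. Lysates run on 10% SDS-PAGE and transferred to PVDF. p-JNK probed, GAPDH as loading control.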

[3] = system: A549; test: Chemosensitization activity in human A549 cells assessed as inhibition of clonogenic growth at 0.25 uM in presence of 0.25 uM cisplatin incubated for 2 days followed by replacement of growth media and measured after 8 days by crystal violet staining-based assay relative to control; assay type: functional
Summary of the method: (§1)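 A549 seeded at 1000 cells per well in 6-well plates, exposed to drug alone or combined with cisplatin or 5-Fu over a concentration series. Drug-containing medium replaced after 2 days. After a further 8 days, fixed with 1% methanol/1% formaldehyde and stained with 0.5% crystal violet. Percent inhibition at each concentration calculated relative to control.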

[4] = system: A549; test: Chemosensitization activity in human A549 cells assessed as inhibition of clonogenic growth at 0.5 uM in presence of 0.25 uM cisplatin incubated for 2 days followed by replacement of growth media and measured after 8 days by crystal violet staining-based assay relative to control; assay type: functional; summary of the method: as §1

COc1cc(/C=C2\CN(C)C/C(=C\c3cc(OC)c(OC)c(OC)c3)C2=O)cc(OC)c1OC
IC50 [1]: 26.4 µM
Activity [2]: inactive
inhibition at 0.25 µM [3]: 51%
inhibition (INH) [4]: 59%

From ChEMBL document CHEMBL4152210, “Design, synthesis, anti-lung cancer activity, and chemosensitization of tumor-selective MCACs based on ROS-mediated JNK pathway activation and NF-κB pathway inhibition” (Eur J Med Chem, 2018)
